Screening data from PubChem.
Hits are enriched below; roughly 2.3% of the tested compounds scored in any of these assays.
TRPC6 inh: blocks the mouse TRPC6 cation channel. Q61143. actives 1.1% (n = 310,000). HEK293-TRPC6, membrane potential dye, ACh-evoked depolarization; active compounds read low. B-score at 10 µM;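 active = B-score under library mean minus 3 SD, initial fluorescence not abnormally high, positive integrated signal ratio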;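 note: B-score derived from integrated fluorescence ratio over the kinetic read; more negative B-score means stronger inhibition of depolarization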
Target sequence (Q61143 whole entry, looked up): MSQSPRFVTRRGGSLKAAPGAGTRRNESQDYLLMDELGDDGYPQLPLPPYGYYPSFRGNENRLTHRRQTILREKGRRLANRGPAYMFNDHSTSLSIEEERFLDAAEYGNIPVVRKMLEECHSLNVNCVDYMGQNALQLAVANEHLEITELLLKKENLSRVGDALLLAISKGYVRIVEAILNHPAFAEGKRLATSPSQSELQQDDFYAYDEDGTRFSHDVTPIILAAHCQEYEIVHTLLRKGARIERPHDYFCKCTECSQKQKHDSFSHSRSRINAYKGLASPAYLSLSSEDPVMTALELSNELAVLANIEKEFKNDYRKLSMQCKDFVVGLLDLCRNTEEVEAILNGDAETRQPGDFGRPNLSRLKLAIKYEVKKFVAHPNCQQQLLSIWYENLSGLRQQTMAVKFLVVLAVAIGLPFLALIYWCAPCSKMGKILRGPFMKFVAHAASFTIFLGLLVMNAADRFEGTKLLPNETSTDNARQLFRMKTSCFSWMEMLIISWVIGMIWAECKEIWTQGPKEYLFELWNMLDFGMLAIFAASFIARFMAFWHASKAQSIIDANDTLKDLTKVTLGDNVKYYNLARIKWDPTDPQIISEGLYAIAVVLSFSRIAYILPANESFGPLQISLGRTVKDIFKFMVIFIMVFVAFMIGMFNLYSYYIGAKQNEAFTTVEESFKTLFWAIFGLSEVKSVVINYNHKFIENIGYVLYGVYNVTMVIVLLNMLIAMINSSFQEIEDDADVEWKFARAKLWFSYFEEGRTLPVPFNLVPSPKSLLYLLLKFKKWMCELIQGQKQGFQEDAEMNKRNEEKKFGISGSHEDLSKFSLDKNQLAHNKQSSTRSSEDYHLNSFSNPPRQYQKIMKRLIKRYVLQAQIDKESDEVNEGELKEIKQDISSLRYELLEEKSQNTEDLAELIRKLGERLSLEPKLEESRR
TRPC4 PAM: allosterically enhances the mouse TRPC4 cation channel; Q9QUQ5; HEK293 TRPC4beta/mu-opioid, DAMGO EC20, Fluo-4 Ca2+ flux; active compounds read high; B-score at 10 µM; actives 0.42% (n = 310,000); AID 2227;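 active = B-score of calcium response area above 5 SD of library B-scores, with initial fluorescence ratio within 5 SD of library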
TRPC6 act: activators of mouse TRPC6 channel | HEK293-TRPC6 membrane potential dye fluorescence; active compounds read high | B-score at 10 µM | actives 0.13% (n = 310,000);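 active = B-score of the integrated fluorescence ratio above library mean plus 3 SD, and starting fluorescence ratio within library mean plus 5 SD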;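 note: higher score means more depolarization so channel activation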
TRPC4 inh: inhibitors of mouse TRPC4 channel; HEK293 TRPC4beta/mu-opioid, DAMGO-evoked Fluo4 calcium flux; active compounds read low; B-score at 10 µM; actives 0.39% (n = 300,000); AID 2247;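 active = B-score over 3 SD under the library average, no early fluorescence shift, positive overall ratio signal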
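Assay system – HEK293 line stably carrying TRPC4beta and mu-opioid receptor · Doses – single dose · Detection – Fluo4 calcium-dye fluorescence, kinetic read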
TRPC4 act: opens the mouse TRPC4 cation channel. AID 2237. HEK293 TRPC4beta/mu-opioid, Fluo4 calcium fluorescence; active compounds read high. B-score at 10 µM. actives 0.49% (n = 310,000);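 active = B-score above 5 SD of library B-scores, and initial fluorescence ratio not above library mean plus 5 SD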;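 note: positive B-score marks a calcium rise read as TRPC4 activation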
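Assay system: HEK293 cells stably co-expressing mouse TRPC4beta and mu-opioid receptor / Timing: Fluo4 dye loading 45 min at room temperature, 110 s recording / Signal: Fluo4 calcium-sensitive dye fluorescence, kinetic, 1 Hz baseline / Read-out: integrated baseline-normalised fluorescence ratio, converted to per-well B score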
Each line names hits and unclear results; the compound was inactive in the other large screens.

CCCC(=O)NCCc1cc2ccc(C)c(C)c2[nH]c1=O	TRPC4 PAM 12
CC(=O)c1ccc(OCCCC(=O)OCc2nnc(-c3ccc(Cl)cc3)o2)cc1	none
CCOc1ccc(C(=O)c2cnc3ccccc3c2N2CCN(CC)CC2)cc1	TRPC4 inh -5
CSc1nc(SCC(=O)NCc2ccco2)c2c3c(sc2n1)CN(C)CC3	none
CCNC(=O)CN(C1CCCCC1)S(C)(=O)=O	none
NS(=O)(=O)c1ccc(CCNCc2cc(Cl)ccc2OCc2ccccc2)cc1	none
Cc1ccc(C(CNS(=O)(=O)c2ccc([N+](=O)[O-])cc2)N2CCN(C)CC2)cc1 (stereo not given)	TRPC4 inh -6
Cc1cc2oc(C(=O)N(Cc3ccccc3)C3CCS(=O)(=O)C3)cc(=O)c2cc1Cl (stereo not given)	TRPC4 PAM 23
Clc1ccc(OCCCNCc2ccccc2)c2ccccc12	TRPC4 act 56
Cc1ccc(Nc2cc(C)c(O)c(C)c2)cc1	none
CC(c1ccccc1)n1c(SCC(=O)Nc2ccccc2)n[nH]c1=O (stereo not given)	none
CCN(CC)S(=O)(=O)c1cccc(C(=O)NCC(c2ccccc2)N(C)C)c1 (stereo not given)	TRPC4 act 79
Cc1onc(-c2ccccc2)c1C(=O)NNC(=S)NC(=O)/C=C/c1cccs1	TRPC4 act 52
N#C/C(=C\c1cccnc1)C(=O)Nc1ccccc1[N+](=O)[O-]	none
Cc1ccc(NC(=S)/N=C(\N)Nc2nc(C)c3cc(C)c(C)cc3n2)cc1C	none
COc1ccc(CCNC2CC(=O)N(C3CCCCC3)C2=O)cc1OC (stereo not given)	none
CCOc1ccc(N(CC(=O)Nc2cc(Cl)ccc2C)S(C)(=O)=O)cc1	none
Cc1ccc(NC(=O)N2CCCC2C(=O)NCCc2ccccc2)cc1 (stereo not given)	TRPC4 inh -6
Oc1[nH]c2ccccc2c1N=NC(=S)NCC1CCCO1 (stereo not given)	none
COc1ccc(/C=N/Nc2cc(C)nc3ccc(OC)cc23)c(OC)c1	TRPC6 inh -5.39
CCn1nc(C)c(CN2CCCC(C(=O)c3cccc(OC(C)C)c3)C2)c1C (stereo not given)	none
Cc1ccc(NCc2nc(SCC(=O)Nc3ccccc3)n[nH]2)cc1	none
Cc1cccn2c(CNCCc3ccccn3)c(C(=O)N3CCOCC3)nc12	TRPC4 act 171
Cc1nn(C(C)C)c(C)c1CN1CCCC(C(=O)c2cccc(OC(C)C)c2)C1 (stereo not given)	TRPC6 inh -8.25
CCC1CCCCN1CC(=O)c1c(C)[nH]c2ccc(OC)cc12 (stereo not given)	none
CC(C)(C)NCCOCCOc1ccccc1-c1ccccc1	none
CCC(C(=O)NC1CCCCCC1)c1ccccc1 (stereo not given)	none
Cc1ccc(OCc2cc(C(=O)N(C)CCc3ccccn3)no2)cn1	TRPC4 act 81
COc1ccc(OC)c(NC(=O)COC(=O)Cc2ccc(Br)cc2)c1	none
O=C(CSc1ccc(Br)cc1)NC1CCS(=O)(=O)C1 (stereo not given)	none
CCn1cc(/C=N\NC(=O)c2cc(-c3ccccc3OC)nc3ccccc23)c(C)n1	none
CCCOc1ccc(N/C=C/C(=O)c2cc(OC)c(OC)c(OC)c2)cc1	none
Cc1nn(C)cc1C(C(=O)NC1CCCCC1)N(C(=O)Cc1cccs1)c1ccc(C(C)C)cc1 (stereo not given)	TRPC4 act 44
Cc1cc(NC(=O)Cn2c(=O)n(CCCCC(=O)NC3CCN(Cc4ccccc4)CC3)c(=O)c3ccccc32)n[nH]1	TRPC4 PAM 11
CC1(C)C(=O)NC(=O)N1Cc1ccccc1	TRPC4 act 76
COc1ccc(S(=O)(=O)N2CCOCC2)cc1Br	none
c1ccc(OCC2CCNCC2)nc1	TRPC4 act 84
O=C(Cc1ccc(Br)cc1)NC1CCN(Cc2ccccc2)CC1	TRPC4 PAM 12
N#CC1=C(N)Oc2cc(O)c(Cl)cc2C1c1ccccc1F (stereo not given)	none
Cn1c(=O)n(CCO)c(=O)c2c1nc(Br)n2Cc1ccccc1	none
CC1CCCCC12NC(=O)N(CC(=O)OCC(=O)c1ccc(OC(F)F)cc1OC(F)F)C2=O (stereo not given)	none
